V-ATPase pH: yeast V-ATPase proton transport regulation by pHLuorin; S. cerevisiae, pHLuorin cytosolic pH fluorescence; response, % at 10 µM; 350,000 compounds, 0.37% hits; AID 504577; in the data active means response mostly above about 7.3%, no sharp cut-off; inactive means mostly below about 5.4%; further: actives read high
HIV Env fusion: blocks HIV Env-driven cell-cell fusion | inhibition, % at 12.3 µM | 360,000 compounds, 1.1% hits | HeLa-JRFL Env/CEM21 cell fusion, luciferase;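 active means mean replicate inhibition score of at least 50 and every replicate individually at or above 50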;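 further: 0% = plate neutral controls and 100% = maraviroc near 300 nM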
NR2E3 ag-1: activates human photoreceptor nuclear receptor NR2E3. Q9Y5X4. GST-NR2E3/biotin-RetCOR TR-FRET, 1536-well. 320,000 compounds, 0.12% hits. AID 2300. inhibition of corepressor binding, % at 4.78 µM;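 active means percent inhibition above the cutoff of mean plus 3 SD of all tested compounds, set per screening campaign, cut at about 20% in these data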;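 further: 0% = DMSO wells and 100% = biotin wells as full block of FRET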
Target sequence (Q9Y5X4 whole entry, looked up): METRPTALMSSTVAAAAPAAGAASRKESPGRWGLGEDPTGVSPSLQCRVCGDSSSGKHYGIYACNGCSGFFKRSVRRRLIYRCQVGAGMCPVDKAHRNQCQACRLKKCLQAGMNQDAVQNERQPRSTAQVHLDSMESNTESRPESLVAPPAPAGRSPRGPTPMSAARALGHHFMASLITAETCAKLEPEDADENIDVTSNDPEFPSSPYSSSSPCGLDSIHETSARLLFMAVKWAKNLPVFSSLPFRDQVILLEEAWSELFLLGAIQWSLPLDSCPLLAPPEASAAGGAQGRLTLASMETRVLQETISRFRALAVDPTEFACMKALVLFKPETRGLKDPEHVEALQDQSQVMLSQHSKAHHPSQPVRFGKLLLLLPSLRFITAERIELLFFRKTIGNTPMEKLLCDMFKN
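Material: NR2E3–RetCOR corepressor complex / Amount: 1.35 nM GST-NR2E3 / Medium: Tris pH 7.5 / Compound: single nominal compound dose of 4.8 µM / Incubation: 5 h at 4 °C / Technique: TR-FRET, Eu(K)-anti-GST donor, streptavidin-D2 acceptor, ex 340, em 617/671 nm / Read-out basis: percent loss of FRET ratio relative to control wells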
NR2E3 ag-2: agonists of human NR2E3 nuclear receptor; 360,000 compounds, 0.35% hits; Q9Y5X4; inhibition of corepressor binding, % at 3.98 µM; CHO-S Gal4-NCOR/VP16-NR2E3 two-hybrid, luciferase;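 active means inhibition above the mean of all tested compounds plus 3 SD, cut at about 70% in these data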;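 further: 0% = DMSO with NR2E3 transfected cells and 100% = cells lacking NR2E3 construct; higher means lower luciferase signal from less NR2E3 corepressor binding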
FXN GAA850 act: increases GAA850 frataxin promoter reporter activity. HEK293 lucGAA850 FXN promoter luciferase reporter, 24 h; percent of 10 µM SAHA response. activation, % at 6 µM. 360,000 compounds, 0.56% hits;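 active means activation above the average of all compounds screened plus 3 SD, cutoff fixed separately per campaign, cut at about 7.5% in these data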;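 further: 0% = DMSO wells and 100% = 10 µM SAHA wells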
GalR3 antag: human GalR3 antagonism; O60755; HEK293 GalR3-CNG cAMP membrane potential fluorescence; galR3 body fused to GalR1 C-terminus; inhibition, % at 3 µM; 360,000 compounds, 0.44% hits; AID 651719;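 active means inhibition above the screen-wide average plus 3 SD, cut at about 13% in these data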;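 further: forskolin and galanin both at EC90 stimulate the cells; cAMP rise reported by CNG channel membrane potential dye signal; 0% = forskolin plus galanin with DMSO and 100% = forskolin alone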
Target sequence (O60755 1-299 limits assumed): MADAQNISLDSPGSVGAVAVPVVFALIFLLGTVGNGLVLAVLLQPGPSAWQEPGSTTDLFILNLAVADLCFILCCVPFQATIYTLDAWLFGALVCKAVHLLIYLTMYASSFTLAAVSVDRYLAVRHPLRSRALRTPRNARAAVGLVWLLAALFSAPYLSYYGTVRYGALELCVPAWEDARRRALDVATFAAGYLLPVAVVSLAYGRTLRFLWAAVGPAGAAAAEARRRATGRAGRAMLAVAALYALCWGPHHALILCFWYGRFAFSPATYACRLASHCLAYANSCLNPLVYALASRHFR
An asterisk follows results filed as active; x = not tested or not shown; ! = repeats disagree; [ ] = remark or other dose. The list is not random: actives were taken first. Their share in the collection is about 2.2%.

SMILES | V-ATPase pH | HIV Env fusion | NR2E3 ag-1 | NR2E3 ag-2 | FXN GAA850 act | GalR3 antag
COc1cccc(N(C(=O)CCl)C(C(=O)NCCc2ccccc2)c2cccs2)c1 (stereo not drawn) | 0 | 65* | 5 | 2 | -12 | -5
Cc1ccc(S(=O)(=O)N(C)C[C@@H]2OCCCC[C@H](C)Oc3ccc(NC(=O)NC4CCCCC4)cc3C(=O)N([C@H](C)CO)C[C@@H]2C)cc1 | x | -51[16.7 µM] | x | x | x | x
O=S(=O)(NCc1cn2ccsc2n1)c1ccc(Oc2ccccc2)cc1 | 0 | x | -1 | 88* | -4 | 1
C[C@H]1CN([C@@H](C)CO)C(=O)c2ccccc2-c2ccccc2CO[C@H]1CN(C)C(=O)Nc1ccccc1C(F)(F)F | x | -54[16.7 µM] | x | x | x | x
COc1ccc(NC(=O)C2(C)CCN2Cc2ccccc2OC(F)F)cc1OC (stereo not drawn) | x | 71* | x | -28 | 1 | -7
CC[C@]1(C(=O)OC)[C@H]2C(=O)N(Cc3ccccc3)C(=O)[C@H]2[C@H]2CN=C(SCC(=O)c3ccccc3)N21 | 0 | 72* | x | -23 | 7 | -3
O=C(NC1CCCC1)C(c1ccccc1)n1c(Cc2cc(F)cc(F)c2)nc2ccccc21 (stereo not drawn) | x | 71* | x | x | x | -11
CCCC#Cc1ccc2c(c1)O[C@@H](CN(C)S(=O)(=O)c1cccc(F)c1)[C@@H](C)CN([C@@H](C)CO)S2(=O)=O | x | 60*[16.7 µM] | x | x | x | x
COc1ccc(S(=O)(=O)/N=C2/NC(=O)/C(=C\c3cc(OC)c(OC)cc3[N+](=O)[O-])S2)cc1 | -3 | 40* | 3 | 3 | 0 | 4
COc1ccccc1-c1cn(CC[C@@H]2CC[C@H](NC(=O)C3CCOCC3)[C@H](CO)O2)nn1 | x | -21[16.7 µM] | x | x | x | x
Nc1nc(SCc2ccc(F)cc2)ns1 | 24* | -5 | -3 | -63 | 6 | -4
CCCNC(=O)C[C@H]1CC[C@H]2[C@H](COc3ccc(NC(=O)c4ccccc4)cc3C(=O)N2C)O1 | x | 2[16.7 µM] | x | x | x | x
Cc1ccc(C(C(=O)NC2CCCC2)N(Cc2ccc(F)cc2)C(=O)c2snc(C(N)=O)c2N)o1 (stereo not drawn) | 0 | 65* | 0 | -12 | 1 | -11
C[C@@H]1CCCCO[C@@H](CN(C)S(=O)(=O)c2cn(C)cn2)[C@@H](C)CN([C@H](C)CO)C(=O)c2cc(NS(=O)(=O)c3ccc(Cl)cc3)ccc2O1 | x | 7[16.7 µM] | x | x | x | x
C[C@@H]1CN([C@@H](C)CO)S(=O)(=O)c2ccc(C#CC3CC3)cc2O[C@@H]1CN(C)CC1CC1 | x | -10[16.7 µM] | x | x | x | x
CCNC(=O)C[C@@H]1CC[C@H]2[C@H](COc3ccc(NC(=O)Nc4c(C)noc4C)cc3C(=O)N2C)O1 | x | -14[16.7 µM] | x | x | x | x
CCCN(CCC)CCCNC(=O)c1cc2cc3ccc(OC)cc3nc2o1 | -2 | -38 | 0 | -22 | 2 | -4
O=C(c1cc2sccc2n1Cc1ccccc1)N1CCN(c2nc3ccccc3s2)CC1 | 0 | x | 3 | 80* | -5 | -4
COc1cccc(C2CC(c3ccc(C)cc3)n3nc(N)nc3N2)c1 (stereo not drawn) | 1 | 66* | 2 | -5 | -1 | -2
COc1ccccc1NC(=O)N[C@H]1C=C[C@H](CC(=O)N[C@@H](C)c2ccccc2)O[C@@H]1CO | x | 0[16.7 µM] | x | x | x | x
CCCCc1ccc(NC(=O)CC(C)=O)cc1 | -2 | -68 | 1 | -8 | 1 | -3
COc1ccc(CN(C(=O)Cc2c[nH]c3ccccc23)C(C(=O)NC2CCCCC2)c2ccc(C)o2)cc1 (stereo not drawn) | -2 | 109* | -2 | -24 | -4 | -3
COc1ccc(NC(=O)N2[C@@H]3CNC[C@H]2C3c2ccc(-c3ccc(F)cc3)cc2)cc1 (stereo partly drawn) | x | 0[16.7 µM] | x | x | x | x
COc1ccc([C@H]2/C=C\CN(C(=O)C3CC3)[C@@H](C)C(=O)N2Cc2ccc(F)cc2)cc1 | -1 | 70* | 1 | -19 | 3 | -4
Cc1ccc(C)c(OCC(=O)Nc2nonc2NC(=O)COc2cc(C)ccc2C)c1 | -4 | 68* | 5 | -17 | -1 | -4
SMILES | V-ATPase pH | HIV Env fusion | NR2E3 ag-1 | NR2E3 ag-2 | FXN GAA850 act | GalR3 antag
COCCNC(=O)C1(C)CCCN(C(=O)c2ccc3c(c2)CCO3)C1 (stereo not drawn) | x | 59* | x | -13 | 0 | -2
C[C@@H]1CN([C@H](C)CO)C(=O)c2cc(NS(=O)(=O)c3ccccc3)ccc2O[C@@H](C)CCCCO[C@H]1CN(C)Cc1ccc(C(F)(F)F)cc1 | x | 10[16.7 µM] | x | x | x | x
O=C(Cc1ccc(Cl)cc1)Nc1ncc([N+](=O)[O-])s1 | -3 | -24 | x | -37 | 3 | -2
COc1ccc(COC(=O)C2=C(C)NC(=O)NC2c2ccc(O)c(OC)c2)cc1 (stereo not drawn) | 4 | x | 1 | -15 | 2 | 8
CCN1CCN(C2=CC3=CC(=C(C#N)C#N)CCC3CC2)CC1 (stereo not drawn) | 28* | x | x | -15 | -2 | x
O=C(C[C@H]1CC[C@H]2[C@@H](COC[C@H](O)CN2Cc2nccs2)O1)NCc1ccccc1Cl | x | 14[16.7 µM] | x | x | x | x
CC(C)(C)n1nc(Cc2cccc3ccccc23)c2c(N)ncnc21 | 19 | 82* | -1 | 10 | 4 | 0
O=C(Nc1nccs1)c1cn(-c2ccccc2)nc1-c1ccccc1 | -1 | x | 1 | -11 | -2 | -4
CCCC#Cc1ccc2c(c1)O[C@H](CN(C)C(=O)NC(C)C)[C@H](C)CN([C@H](C)CO)S2(=O)=O | x | 0[16.7 µM] | x | x | x | x
COC(=O)C1=C(C(=O)OC)[C@]2([C@H]3CC=CCN[C@@H](Cc4ccccc4)C(=O)N3Cc3ccccc3)C=C[C@H]1O2 | -2 | 58* | x | -43 | -6 | -9
Cc1cc(C)c(C(=O)NC2CCCc3c2cnn3-c2cccc(C)c2C)o1 (stereo not drawn) | -1 | x | -8 | 27 | -5 | -6
O=C(COC(=O)c1cccc(S(=O)(=O)N2CCOCC2)c1)NCc1ccccc1 | -3 | 68* | x | -19 | 0 | -2
CC(=O)Nc1ccccc1OCC(=O)N(Cc1ccccc1)C(C)C | 4 | 61* | 2 | 22 | 0 | -7
Cc1ccc(Cl)cc1N1CCN(C(=O)CSc2nnc3n2C(C)(C)Cc2ccccc2-3)CC1 | 3 | 76* | 0 | 87* | -8 | -2
COc1ccc(CNC(=O)N(C)C[C@@H]2OCc3ccccc3-c3c(n(C)c4ccccc34)C(=O)N([C@H](C)CO)C[C@@H]2C)cc1 | x | 85*[16.7 µM] | x | x | x | x
CCOc1ccccc1N(C(=O)CNC(=O)c1ccco1)C(C(=O)NC1CCCC1)c1cccnc1 (stereo not drawn) | -3 | 77* | 1 | -17 | 3 | -2
CCOC(=O)C1C(=O)NC(N2CCN(Cc3ccccc3)CC2)=NC1c1ccco1 (stereo not drawn) | -2 | -32 | 0 | 6 | 1 | -5
CCc1ccc(N(C(=O)c2snc(C(N)=O)c2N)C(C(=O)NC2CCCC2)c2ccco2)cc1 (stereo not drawn) | -1 | 56* | 3 | -33 | 3 | -8
C[C@H](CO)N1C[C@H](C)[C@H](CN(C)Cc2ccccc2)Oc2c(NC(=O)Nc3ccc4c(c3)OCO4)cccc2C1=O | x | 65*[16.7 µM] | x | x | x | x
Cc1ccc(C(=O)NCCCN2CCN(CCCNC(=O)c3ccc(C)cc3)CC2)cc1 | -4 | -14 | 0 | -8 | -1 | 0
CCNC(=O)C[C@H]1C=C[C@@H](NS(=O)(=O)c2ccc(C)cc2)[C@@H](CO)O1 | x | -6[16.7 µM] | x | x | x | x
CCOC(=O)N1CCC(NC(=O)CSCc2cnn(-c3ccccc3)c2-n2cccc2)CC1 | 0 | x | 1 | 1 | 8.3* | -5
C[C@@H]1CCCCO[C@@H](CN(C)C(=O)Cc2ccccc2)[C@H](C)CN([C@@H](C)CO)C(=O)c2cc(NS(=O)(=O)c3ccc(F)cc3)ccc2O1 | x | -26[16.7 µM] | x | x | x | x
